Measured values reported in PMC9090800 (RSC Advances, 2018).
≈ marks a conversion by molar mass, not a printed value.

What was measured:
[1] = tested on: ergosterol content in C. albicans ATCC 90028; assay: Sterol estimation assay; format: cell-based, Candida albicans; settings: vs untreated cells
[2] = tested on: C. albicans; assay: Growth curve studies; format: cell-based, Candida albicans
Outline: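 C. albicans revived on SD agar and pre-grown 16 h at 30 °C in SD broth. About 2 × 10^3 cells per mL were inoculated into 50 mL SD medium containing test compound at 2MIC, MIC or MIC/2, then shaken at 30 °C, 160 rpm. Fluconazole at 31.25 μg mL−1 and untreated cells served as controls. OD600 was read on 1 mL aliquots every 2 h from 0 to 24 h.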

[3] = Hemolytic assay; format: cell-based; settings: human, human red blood cells (erythrocyte suspension in PBS)
Outline: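 Fresh human blood was collected in EDTA and spun 10 min at 2000 rpm. Erythrocytes were washed three times in PBS and made to a 10% (v/v) suspension, then diluted 1:10. Equal volumes of cells and test compound dilution series in PBS were incubated in triplicate for 1 h at 37 °C and re-centrifuged. Supernatant A450 was expressed relative to buffer (0%) and 1% Triton X-100 (100% lysis). Fluconazole was the reference.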

[4] = tested on: C. albicans (ATCC 90028); assay: In vitro anticandidal activity, broth dilution; format: cell-based; settings: Candida albicans, ATCC90028, 24 h, read-out: IC50 ± S.D, C. albicans
Outline: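 Broth dilution followed the NCCLS protocol. Test compound in DMSO was diluted in PBS, then tested at 1000 to 7.8 μg mL−1 in SD broth with about 2.5 × 10^3 cells per mL in 96-well plates. Plates were shaken 24 h at 30 °C, 150 rpm, and read at OD580. IC50 was the concentration halving absorbance versus untreated cells, taken from a log10 concentration versus % inhibition plot. Triplicates were run on separate occasions, with fluconazole as positive control.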

[5] = tested on: human embryonic kidney (HEK-293) cells; assay: Cytotoxicity by MTT assay; format: cell-based; settings: HEK-293, 100 μg mL^−1, 24 h
Outline: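 HEK-293 cells grown as monolayers in DMEM with 10% FBS, penicillin and streptomycin, 37 °C, 5% CO2, at most 30 passages. Seeded at about 8 × 10^3 cells per well, 24 h before dosing. Test compound (DMSO stock diluted in PBS) given at 10–200 μg mL−1 for 24 h at 37 °C. Serum-free medium, then MTT (5 mg mL−1 in PBS), 4 h. Formazan dissolved in DMSO, A570 read. Triplicate; viability relative to untreated cells.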

[6] = tested on: C. tropicalis (ATCC 750); assay: In vitro anticandidal activity, broth dilution; format: cell-based, Candida tropicalis; settings: ATCC 750, 24 h, OD 580 nm

IC50 [4] [µg/mL] | IC50 ± S.D, C. tropicalis [6] [µg/mL] | Structure (SMILES) | decrease in ergosterol content ([1]; 2MIC (500 μg mL^−1)) [%] | decrease in ergosterol content ([1]; MIC (250 μg mL^−1)) [%] | decrease in ergosterol content ([1]; MIC/2 (125 μg mL^−1)) [%] | growth of Candida cells ([2]; 2MIC and MIC, 24 h) | nature of inhibition ([2]; no significant growth after 24 h at higher concentrations) | time after which growth was observed ([2]; sub-MIC (MIC/2), standard C. albicans strain) [h] | hemolysis at 1 h, 1000 μg mL^−1 [3] [%] | cell viability (MTT) [5]
14.6 ± 2.1 (≈ 37.5 µM) | – | CCOC(=O)c1nc2ccccc2c(=O)n1Cc1cn(-c2ccc(C)cc2)nn1 [Compound 5n, Ethyl 4-oxo-3-((1-p-tolyl-1H-1,2,3-triazol-4-yl)methyl)-3,4-dihydroquinazoline-2-carboxylate] | 57 | 55 | 48 | did not show any significant growth | fungicidal | 7 | 41.2 | no significant decrease in cell viability
65.6 ± 3.2 (≈ 160 µM) | 28.2 ± 2.2 (≈ 68.8 µM) | CCOC(=O)c1nc2ccccc2c(=O)n1Cc1cn(-c2cccc(Cl)c2)nn1 [Compound 5g, Ethyl 3-((1-(3-chlorophenyl)-1H-1,2,3-triazol-4-yl)methyl)-4-oxo-3,4-dihydroquinazoline-2-carboxylate] | – | – | – | – | – | – | < 20 | no significant decrease in cell viability
48.2 ± 3.2 (≈ 128 µM) | – | COc1ccccc1-n1cc(Cn2c(C(=O)O)nc3ccccc3c2=O)nn1 [Compound 6e, 3-((1-(2-Methoxyphenyl)-1H-1,2,3-triazol-4-yl)methyl)-4-oxo-3,4-dihydroquinazoline-2-carboxylic acid] | – | – | – | – | – | – | < 20 | no significant decrease in cell viability
